Data from ChEMBL document CHEMBL3526151, “Reversible disulfide formation of the glutamate carboxypeptidase II inhibitor E2072 results in prolonged systemic exposures in vivo” (Drug Metab Dispos, 2012).

Tests used:
[1] = Metabolic stability in cynomolgus monkey plasma assessed as compound remaining at 5 to 10 uM after 1 hr by LC-MS/MS analysis; assay type: ADME, cell-free, Macaca fascicularis; conditions: read-out: Stability
Method in brief: (§1)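 Compound at 5 and 10 µM was incubated at 37°C in Sprague-Dawley rat or cynomolgus monkey plasma. Aliquots taken at 0, 30 and 60 min were quenched with acetonitrile and analyzed by LC-MS/MS. Percent remaining = analyte/internal-standard area ratio at time t divided by that at time 0.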

[2] = Phase 1 metabolic stability in rat liver microsomes assessed as compound remaining at 10 uM measured for 1 hr by LC-MS/MS analysis in absence of cofactors; assay type: ADME; conditions: read-out: Stability
Method in brief: (§2)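 Cofactor-free controls were run for each microsomal incubation: 0.5 mg/ml liver microsomes with 10 µM compound, omitting cofactors, so that cofactor-independent degradation could be measured. Samples were taken up to 1 h, quenched with acetonitrile containing internal standard, and the percent remaining was determined by LC-MS/MS.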

[3] = Cmax in Sprague-Dawley rat at 1 mg/kg, po administered via gavage measured under fasted conditions by LC-MS/MS analysis; assay type: ADME, organism-based; set-up: dose 1 mg/kg, route oral; conditions: in vivo
Method in brief: (§3)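 Fasted male Sprague-Dawley rats (280–330 g) received 0.1, 1, 10 or 30 mg/kg by oral gavage in 50 mM HEPES buffered saline, pH 7.4. Blood drawn at 0.25–24 h into heparin/NEM tubes; plasma analyzed by LC-MS/MS. Cmax taken as observed. AUC by linear trapezoidal rule with extrapolation by λz. Cl/F and Vd/F reported. Mean ± S.D., n = 4–9.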

[4] = Tmax in Sprague-Dawley rat at 10 mg/kg, po administered via gavage measured under fasted conditions by LC-MS/MS analysis; assay type: ADME, organism-based; set-up: dose 10 mg/kg, route oral; conditions: in vivo
Method in brief: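 Jugular-cannulated male Sprague-Dawley rats, 280–330 g, fasted overnight to 4 h post-dose. Single dose in 50 mM HEPES-buffered saline pH 7.4, by oral gavage or as tail-vein i.v. bolus. Blood into heparin/NEM tubes at 0–24 h. Plasma measured by LC-MS/MS; noncompartmental analysis; Tmax observed; Vd = dose/(AUCinf·λz).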

[5] = Drug recovery in cynomolgus monkey serum protein binding experiment; conditions: in vitro
Rattus norvegicus [6] = experiment: Analgesic activity in Sprague-Dawley rat chronic constriction injury model assessed as change in paw withdrawal latency at 10 mg/kg/day, po measured 4 days after drug treatment cessation (reference value: -2.85 +/-0.32 s); assay type: functional
[7] = Phase 2 metabolic stability in rat liver microsomes assessed as compound remaining at 10 uM measured for 1 hr by LC-MS/MS analysis; assay type: ADME; conditions: read-out: Stability
Method in brief: (§4)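 Glucuronidation in liver microsomes of the named species, 0.5 mg/ml protein, compound at 10 μM final, in 50 mM Tris-HCl pH 7.5 with 8 mM MgCl2 and 25 μg/ml alamethicin. Preincubated at 37°C, then started with 2 mM UDPGA (final); cofactor-free controls run alongside. Duplicate reactions, sampled up to 1 h, quenched with cold acetonitrile plus internal standard; disappearance followed by LC-MS/MS.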

[8] = Oral bioavailability in Sprague-Dawley rat at 0.1 mg/kg administered via gavage measured under fasted conditions by LC-MS/MS analysis; assay type: ADME, organism-based; conditions: in vivo
[9] = Phase 1 metabolic stability in monkey liver microsomes assessed as compound remaining at 10 uM measured for 1 hr by LC-MS/MS analysis; assay type: ADME, Macaca mulatta; conditions: rhesus monkey, read-out: Stability
Method in brief: (§5)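 Liver microsomes (0.5 mg/ml) were incubated with 10 µM compound (final) in 100 mM potassium phosphate, pH 7.4. An NADPH-regenerating system was present: 1.3 mM NADPH, 3.3 mM glucose 6-phosphate, 3.3 mM MgCl2, 0.4 U/ml G6PDH and 50 µM sodium citrate. Runs were in duplicate, with samples taken up to 1 h and quenched with acetonitrile containing internal standard. Loss of compound was followed by LC-MS/MS.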

[10] = AUC(0 to last) in Sprague-Dawley rat at 10 mg/kg, iv administered as bolus injection measured under fasted conditions by LC-MS/MS analysis; assay type: ADME, organism-based; set-up: time 0 - last, dose 10 mg/kg, route intravenous; conditions: plasma
Method in brief: (§6)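 Male Sprague-Dawley rats (280–330 g), jugular vein cannulated, fasted overnight until 4 h post-dose. Single tail-vein bolus of 0.1, 1, 10 or 30 mg/kg in 50 mM HEPES buffered saline, pH 7.4. Blood drawn 0–24 h into heparin tubes containing NEM. Plasma quantified by LC-MS/MS after NEM derivatization. Noncompartmental analysis: AUClast by linear trapezoidal rule, Cl = dose/AUC0-∞. Mean ± S.D., n = 4–9.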

[11] = Phase 1 metabolic stability in rat liver microsomes assessed as compound remaining at 10 uM measured for 1 hr by LC-MS/MS analysis; assay type: ADME; conditions: read-out: Stability; method in brief: as §5
[12] = Cmax in Sprague-Dawley rat liver at 10 mg/kg, po administered as single dose measured per gm of tissue by LC-MS/MS analysis; assay type: ADME, organism-based; set-up: dose 10 mg/kg, route oral
Method in brief: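 Male Sprague-Dawley rats were dosed orally with 10 mg/kg/day, either once or daily for 5 days; n = 4 per group. Blood was taken by cardiac puncture and liver, kidney, brain and sciatic nerve were collected at 0–8 h post-dose. Tissues were homogenized in PBS containing NEM at equal volume per gram. NEM-derivatized analyte was extracted with methanol and quantified by LC-MS/MS (1–5000 ng/ml). Cmax is the observed value.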

[13] = Cmax in Sprague-Dawley rat at 30 mg/kg, po administered via gavage measured under fasted conditions by LC-MS/MS analysis; assay type: ADME, organism-based; set-up: dose 30 mg/kg, route oral; conditions: in vivo; method in brief: as §3
[14] = Half life in Sprague-Dawley rat at 1 mg/kg, iv administered as bolus injection measured under fasted conditions by LC-MS/MS analysis; assay type: ADME, organism-based; set-up: dose 1 mg/kg, route intravenous; conditions: in vivo
Rattus norvegicus [15] = experiment: Clearance in Sprague-Dawley rat at 10 mg/kg, iv administered as bolus injection measured under fasted conditions by LC-MS/MS analysis; assay type: ADME, organism-based; set-up: dose 10 mg/kg, route intravenous; conditions: in vivo; method in brief: as §6
[16] = AUC(0 to infinity) in Sprague-Dawley rat at 0.1 mg/kg, iv administered as bolus injection measured under fasted conditions by LC-MS/MS analysis; assay type: ADME, organism-based; set-up: time infinity, dose 0.1 mg/kg, route intravenous; conditions: plasma; method in brief: as §6
[17] = Phase 2 metabolic stability in rat liver microsomes assessed as compound remaining at 10 uM measured for 1 hr by LC-MS/MS analysis in absence of cofactors; assay type: ADME; conditions: read-out: Stability; method in brief: as §4
[18] = AUC(0 to last) in Sprague-Dawley rat at 0.1 mg/kg, po administered via gavage measured under fasted conditions by LC-MS/MS analysis; assay type: ADME, organism-based; set-up: time 0 - last, dose 0.1 mg/kg, route oral; conditions: plasma; method in brief: as §3
[19] = Oral bioavailability in Sprague-Dawley rat at 30 mg/kg administered via gavage measured under fasted conditions by LC-MS/MS analysis; assay type: ADME, organism-based; conditions: in vivo
[20] = AUC(0 to infinity) in Sprague-Dawley rat at 1 mg/kg, po administered via gavage measured under fasted conditions by LC-MS/MS analysis; assay type: ADME, organism-based; set-up: time infinity, dose 1 mg/kg, route oral; conditions: plasma; method in brief: as §3
[21] = Phase 2 metabolic stability in monkey liver microsomes assessed as compound remaining at 10 uM measured for 1 hr by LC-MS/MS analysis in absence of cofactors; assay type: ADME, Macaca mulatta; conditions: rhesus monkey, read-out: Stability; method in brief: as §2
[22] = AUC(0 to infinity) in Sprague-Dawley rat at 30 mg/kg, iv administered as bolus injection measured under fasted conditions by LC-MS/MS analysis; assay type: ADME, organism-based; set-up: time infinity, dose 30 mg/kg, route intravenous; conditions: plasma; method in brief: as §6
[23] = Phase 2 metabolic stability in human liver microsomes assessed as compound remaining at 10 uM measured for 1 hr by LC-MS/MS analysis in absence of cofactors; assay type: ADME; conditions: read-out: Stability; method in brief: as §2
[24] = Metabolic stability in Sprague-Dawley rat plasma assessed as compound remaining at 5 uM after 1 hr by LC-MS/MS analysis; assay type: ADME, cell-free; conditions: read-out: Stability; method in brief: as §1

remaining at 1 h, up to 10 µM [1]: > 90%
remaining at 1 h, 10 µM [2]: > 90%
Cmax [3]: 1100 ng/mL
Tmax [4]: 1.03 h
Drug recovery [5]: 80%
remaining at 1 h, 10 µM [7]: > 90%
bioavailability [8]: 17.4%
remaining at 1 h, 10 µM [9]: > 90%
AUC(0-t) [10]: 90200 ng·h/mL
remaining at 1 h, 10 µM [11]: > 90%
Cmax [12]: 453 ng/g
Cmax [13]: 13000 ng/mL
half-life [14]: 3.25 h
CL (Rattus norvegicus [15]): 4.5 mL/min/kg
AUC(0-inf) [16]: 1970 ng·h/mL
remaining at 1 h, 10 µM [17]: > 90%
AUC(0-t) [18]: 268 ng·h/mL
bioavailability [19]: 37.5%
AUC(0-inf) [20]: 3210 ng·h/mL
remaining at 1 h, 10 µM [21]: > 90%
AUC(0-inf) [22]: 204000 ng·h/mL
remaining at 1 h, 10 µM [23]: > 90%
remaining at 1 h, 5 µM [24]: 55%
SMILES: O=C(O)c1cccc(-c2cccc(CCS)c2C(=O)O)c1
Time (Rattus norvegicus [6]): -1.36 s
